Test results taken from the RNAGym collection of RNA variant scans (doi:10.1126/science.aae0568).
This sample holds only a part of the variants without activity.

B1: tRNA (parent)
chain: GUUCCGUUGGCGUAAUGGUAACGCGUCUCCCUCCUAAGGAGAAGACUGCGGGUUCGAGUCCCGUACGGAACG

Variants of: B1
Test: yeast fitness relative to wild type (ratio to wild type); higher = fitter; tRNA-Arg(CCU), competitive growth, 37 C, YPD
In short: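 Variants of the tRNA-Arg(CCU) gene, chemically synthesised with a 3% per-site mutation rate at 69 sites, were placed at the native genomic locus in Saccharomyces cerevisiae. The pooled strains were competed in YPD at 37°C for 24 hours in six parallel replicates. Gene amplicons from the start population and from each end population were read by 100-nucleotide paired-end sequencing. Darwinian fitness relative to wild type came from changes in genotype frequencies; genotypes needed ≥ 100 starting reads, and estimates < 0.5 were set to 0.5.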

Variant | yeast fitness
GAUCCGUGGGCGUAAUGGUAACGCGUCUCCCUACUAAAGAGAAGACUGCGGGUUCGAGUCCCGUACGGAACG [U2A U8G C33A G38A] | ≤ 0.5
GCUUCGUUGGCGUAAUGGUACCGCGUCCCCACCCUAAGGAGAAGACUGCGGGUUCGAGUCCCGUACGGAACG [U2C C4U A21C U28C C31A U32C] | ≤ 0.5
GAUCCGUUGGCGUAAUGGUAACGCGUCGCCCUCCUAAGGAGAAGACUGCGGGUUCGAGUCCCGUACAGAACG [U2A U28G G67A] | ≤ 0.5
GAUCCGUUGGCGUAAUGGUAACGCGUCUCCCUCCUAAGGAGAAGACGGAGGGUUCGAGUUCCGUCCGGAACG [U2A U47G C49A C60U A65C] | ≤ 0.5
GAUCCGUUGGCGUAAUGGAAACGCGUCUCCCUCCUAAGGAGAAAACUGCGGGUUCGAGUCCCGUACGGAACG [U2A U19A G44A] | 0.544
GCUCCGUUGGCGUAAUGGUAACGCGUCUCCCUCCUAAGGAGAAGACUGCGGGUUCGAGUCCCGUACGGACCG [U2C A70C] | 0.972
GCUUCGUUGGCGUAAUGGUAACGCGUCUCACUCCUAAGGAGAAGACUGCGGGUUCGAGUCCCGUACGGAACG [U2C C4U C30A] | 0.716
GAUCCGUUGGCGGAAUGGUAACGCGUCUCCCUCCUAAGGAGAAGACUGCGGGUUCGAGUCCGGUACGGAACG [U2A U13G C62G] | ≤ 0.5
GAGCCGUUGGAGUAACGGUAAGGCGUCUCCCUCCUAAGGAGAAGACUGCGGGUUCGCGUCCCGUACGGAACG [U2A U3G C11A U16C C22G A57C] | ≤ 0.5
GCUCCGUUGGCGUAAUGGUAACGCGUCUCCCUCCUAGGGAGAAGACUGCGGGUUCGAGUCCCGUACGGACCG [U2C A37G A70C] | 0.561
GCUCCGUUGGCGUAAUGGUAACGCGUCUCCCUCCUAAGGAGUAGACUGCGGGUUCGAGUCCUGUACGGAACG [U2C A42U C62U] | 0.571
GCUCCGUUGGCGUAAUGGUACCGCGUCUCCCUCCUAAGGAGAAGACUGCGGGUUCGAGUCCCGUACGGAACG [U2C A21C] | 0.775
GCUCCGUUGGCGUAAUGGUAGCGCGUCUCCCUCCUAAGGAGAAGACUGCGGGUUCGAGUCCCGUACGGAACG [U2C A21G] | 0.975
GAACCGUUGGCGUAAUGGUAACGCGACUCCCUCCUAAGGAGAAGACUGCGAGUUCGAGUCCCGUACGGAACG [U2A U3A U26A G51A] | ≤ 0.5
GCUCCGUUGGCGUAAUGGUAACGCGUCUCCCUCCUAAGGAGACGACUGCGGGUUCGAGUCCCGUACGGAACG [U2C A43C] | 0.874
GCUCCGUUGGCGUGAUGGUAACGCGUCACCCUCCUAAGGAGAAGACUGCGGGUUCGAGUCCCGUACGGAACG [U2C A14G U28A] | 0.534
GCUCCGUUGGCGUAAUGGUAACGCGUCUCCCUCCUAAGGAGAAGUCUGCGGGUUCGAGUCCUCUACGGAACG [U2C A45U C62U G63C] | ≤ 0.5
GAUCCGUUGGCGUAAUGGUAACGCGUCUCCCUCCUAAGGAGAAGACUGCCGGUUCGAGCACCGUACGGAACG [U2A G50C U59C C60A] | 0.877
GCUCCGUUGGCGUAAUGGUCACGCGUUUCCCUCCUAAGGAGAAGACUGCGGGUUCGAGUCCCGUACGGAACG [U2C A20C C27U] | 0.838

Variant | yeast fitness
GAACCGUUGGCGUAAUGGUAACGGGUCUCCCUCCUAAGGAGAAGACUGCGGCUUCGAGUCCCGUACGGAACG [U2A U3A C24G G52C] | ≤ 0.5
GAUCCGUUGGCGUAAUGGUAACGCGUCUCCCUCCUAAGGAGAAGACUGCGGGUUCGAGUCCCGUACGCAACG [U2A G68C] | 0.671
GCUCCGUUGGCGUGAUGGUAACGCGUCUACCUGCUAAGGAGAAGACUGCGGGUUCGAGUCCCGUACGGAACG [U2C A14G C29A C33G] | 0.565
GAUCCGUUGGCGCAAUGGUGCCGCGUCUCCCUCUUGAGGAGAAGACUGCGGGUUCGAGUCCCGUACGGAACG [U2A U13C A20G A21C C34U A36G] | ≤ 0.5
GAUCCGUUGGCGUAAUGGUAACGCGUCUCCCUCCUAAGGAGAACACUGCGGGUUAGAGUCCCGUACGGAACG [U2A G44C C55A] | ≤ 0.5
GAUCCGUUGGCGUAAUGGUAACGCGUCUCCCUCCUAAGGAGAAGACGGCGGGUUCGAGUCCCGUACGGAACG [U2A U47G] | 0.583
GAUCCGUAGGCGUAAUGGUAACGCGUCUCCCUCCUAAGGAGAAGACAGCGGGUUCGAGUCCCGUACGGUACG [U2A U8A U47A A69U] | ≤ 0.5
GCUCCGUUGGCGUAAUGGUGACGCGUCUCCCUCCUAAGGAGUAGACUGCGGGUUCGAGUCCCGUACGGAACG [U2C A20G A42U] | 0.642
GCUCCGUUGGCGUAAUGGUAACGCGUCUCCCUCCUAAGGAGAAGACUGCGGGUUCGGGUCCCGUACGGAACG [U2C A57G] | 0.891
GAUCCGUUGGCGUAAUGGUAACGCGUCUCCCACCUAAGGAGAAGACUGCGGGUUCGAGUCCCGUACGGAACG [U2A U32A] | 0.72
GAUCCGUUGGCGUAAGGGUAACGCGUCUCCCUCCUAAGGAGAAGACUGCGGGUUCGAGUCCCGUACGGAACG [U2A U16G] | 1.03
GCUCCGUUGGCGUAAUGGUAACGCGUCUCCCUCCUAAGGUGCAGACUGCGGGUUCGAGUCCCGUAUGGAACG [U2C A40U A42C C66U] | ≤ 0.5
GCUCCGUUGGCGUAAUGGUGACGCGUCUCCCUCCUAAGGAGAAGACAGCGGGAUCGAGUCCUGUAUGGAACG [U2C A20G U47A U53A C62U C66U] | ≤ 0.5
GAGCCGUUGGCGUAAUGGUAACGCGUCUGGCUCCUAAGGAGAAGAGUGCGGGUUCGAGUCCCGUACGGAGCG [U2A U3G C29G C30G C46G A70G] | ≤ 0.5
GCUUCGUUGGCGUAAUGGUAACGCGUCUCCCUCAUAAGGAGAAGACUGCGGGUUCGAAUCCCGUACGGAACG [U2C C4U C34A G58A] | ≤ 0.5
GAUCCGUUGGCGUAAUGGUAACGCGUCUCCCUCCUAAGGAGAAGACUCCGGGUUCGAGUCCCGUACGGAACG [U2A G48C] | 0.92
GAUCCGUUGGCGUAAUGGUAACGCGUCUCCCCCCUGAGGAGAAGACUGCGGGUUCGAGUCCCGUACGGAACG [U2A U32C A36G] | 0.736
GCUACGUUGGCGUAAUGGUAACGCGUCCCCCUCCUAAGGAGAAGACUGCGGGCUCGAGUCCCGUACGGAACG [U2C C4A U28C U53C] | ≤ 0.5
